From article PMC4969713 (Journal of Alzheimer's Disease, 2016)
Entries after “also recorded” stand apart in the source; their conditions may differ. Structures can show the parent of a compound that is named as a salt.

Columns and labels:
5-HT7 receptor [1] = biological target: T1, 5-HT7 receptor (Homo sapiens, UniProt P34969); assay: Radioligand binding competition, 5-HT7
male SHK mice = assay: Apomorphine-induced disruption of pre-pulse inhibition; type: in vivo; details: IP
Procedure, shortened: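 Male SHK mice received apomorphine as the pro-psychotic agent to disrupt pre-pulse inhibition. Groups: untreated control, apomorphine alone, haloperidol 1 mg/kg as positive control, and test compound at several doses. Groups were compared with the apomorphine-only group by Student test.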

[2] = Stability in aqueous solutions; type: physicochemical; details: 72 h, room temperature
Procedure, shortened: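 Test compound was incubated for 72 h at room temperature. Media were distilled water, salt solution at pH 4.0 or pH 7.0, and physiological solution at pH 7.4. Read-out was the fraction of the original concentration remaining.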

histamine H3 receptor = histamine H3 receptor (Homo sapiens, UniProt Q9Y5N1); assay: Radioligand binding competition, histamine H3
BALB/c mice = assay: Tail suspension test; type: in vivo; details: AVN-101 0.05 mg/kg IP once daily for 4 days
Procedure, shortened: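 Test compound dissolved in saline, injected IP into BALB/c mice once daily for 4 days, last injection 5 min before tail suspension; vehicle (saline) controls; fluoxetine and desipramine 15 mg/kg IP as positive controls, last dose 30 min before test. Immobility measured; at least 8 animals per group; Student t-test.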

[3] = Stability in murine blood plasma; type: in vitro ADME, mouse; details: 30-min incubation, room temperature
femur bone marrow cells = assay: Chromosomal aberrations in femur bone marrow cells; type: in vivo, mice
Procedure, shortened: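 Mice 8–12 weeks old, male and female, were dosed orally with test compound or cyclophosphamide 20 mg/kg. Schedule was single dose with kill at 24 h, or qd for 5 days with kill 6 h after the last dose. Colchicine 4 mg/kg was given orally 2.5 h before decapitation. Femur marrow was put into 0.55% KCl at 37°C for 15 min, then spun. Scoring covered 100 metaphases per animal (500 per group), expressed as % aberrant cells.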

CYP3A4 = CYP3A4 (Homo sapiens, UniProt P08684); assay: Metabolism by recombinant CYP3A4; type: in vitro ADME
5-HT7 receptor [4] = biological target: T1, 5-HT7 receptor; details: Table 2; cited from earlier work
sigma 1 receptor = sigma 1 receptor (Homo sapiens, UniProt Q99720); assay: Target panel binding, sigma 1
[5] = Median lethal dose after single administration; set-up: species or system mice; details: male, CD1, mouse, in vivo
Procedure, shortened: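 Male CD1 mice received a single dose of test compound in saline, IP at 80–200 mg/kg or orally at 200–700 mg/kg. Each dose went to a separate group (n = 6). LD50 with standard error was derived by probit analysis.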

Adrenergic α2B = Adrenergic α2B (Homo sapiens, UniProt P18089); assay: Radioligand competition, adrenergic α2B; type: binding
healthy volunteers = assay: Phase I tolerability, healthy volunteers; type: in vivo, human
Procedure, shortened: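 Healthy volunteers received single oral doses. Venous blood was drawn through an IV catheter before dosing and at several time points after. Urine was collected before dosing and at 4 h and 24 h after. Systolic and diastolic pressure and heart rate were monitored.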

Monkeys (Macaca mulatta) = assay: Q-T interval, monkeys; type: in vivo; details: 1 mg/kg IV; not affected
Solubility in water = type: physicochemical; details: pH 7.4
[6] = Biodistribution of [3H]AVN-101 in rat organs; type: in vivo, Wistar rats; details: for concentration in Blood / concentration in Brain / concentration in Heart / concentration in Kidneys / concentration in Liver / concentration in Lungs / concentration in Spleen: [3H] label; for accumulation in brain higher than in blood: 4 h
male BALB/c mice = assay: Novel object recognition, scopolamine-induced; type: in vivo; details: 1.0 mg/kg scopolamine; memantine 10 mg/kg; SB-742457 0.2 or 1.0 mg/kg
Procedure, shortened: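 All drugs were dissolved in saline and given IP; control animals received saline vehicle. Each group had at least 8 male BALB/c mice. Read-out was novel object recognition index, reported as mean ± SE.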

[7] = Stability in monkey blood plasma; type: in vitro ADME; details: 30-min incubation, room temperature
[8] = biological target: human recombinant H2 receptors (Homo sapiens, UniProt P25021); assay: Amthamine-induced cAMP accumulation in CHO-K1 cells; type: cell-based
Procedure, shortened: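 CHO-K1 cells exogenously expressing recombinant human H2 receptor were stimulated with 50 nM amthamine. Intracellular cAMP accumulation was registered, and blockade of this response by test compound was measured.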

[9] = 1 mg/kg PO qd for 5 days, females
[10] = 1 mg/kg PO qd for 5 days, males

T1 sequence (P34969 whole entry): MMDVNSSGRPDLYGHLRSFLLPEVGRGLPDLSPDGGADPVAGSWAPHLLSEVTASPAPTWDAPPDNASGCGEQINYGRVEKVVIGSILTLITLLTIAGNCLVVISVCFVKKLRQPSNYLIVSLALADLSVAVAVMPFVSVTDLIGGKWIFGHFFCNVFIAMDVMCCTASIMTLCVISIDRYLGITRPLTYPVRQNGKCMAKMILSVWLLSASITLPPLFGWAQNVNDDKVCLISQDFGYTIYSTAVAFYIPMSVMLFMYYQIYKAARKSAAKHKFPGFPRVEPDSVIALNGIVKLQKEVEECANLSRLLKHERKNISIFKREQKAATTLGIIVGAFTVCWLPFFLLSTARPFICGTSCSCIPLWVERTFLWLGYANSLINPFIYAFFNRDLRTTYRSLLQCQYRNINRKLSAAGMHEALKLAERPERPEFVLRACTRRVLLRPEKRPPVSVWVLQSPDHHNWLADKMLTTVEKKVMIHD
Chain of histamine H3 receptor (Q9Y5N1 whole entry, species assumed): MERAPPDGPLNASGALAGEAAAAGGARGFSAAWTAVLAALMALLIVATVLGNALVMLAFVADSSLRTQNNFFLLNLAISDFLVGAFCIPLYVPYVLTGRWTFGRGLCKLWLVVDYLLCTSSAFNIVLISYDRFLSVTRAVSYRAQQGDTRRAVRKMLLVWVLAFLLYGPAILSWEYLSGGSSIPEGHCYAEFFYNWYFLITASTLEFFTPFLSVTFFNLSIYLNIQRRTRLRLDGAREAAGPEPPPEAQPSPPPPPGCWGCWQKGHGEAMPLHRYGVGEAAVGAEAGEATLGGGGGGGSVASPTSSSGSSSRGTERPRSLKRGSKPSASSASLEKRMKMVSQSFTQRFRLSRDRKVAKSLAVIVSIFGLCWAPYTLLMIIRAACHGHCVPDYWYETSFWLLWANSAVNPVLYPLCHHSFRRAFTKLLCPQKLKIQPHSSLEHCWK
Chain of human recombinant H2 receptors (P25021 whole entry): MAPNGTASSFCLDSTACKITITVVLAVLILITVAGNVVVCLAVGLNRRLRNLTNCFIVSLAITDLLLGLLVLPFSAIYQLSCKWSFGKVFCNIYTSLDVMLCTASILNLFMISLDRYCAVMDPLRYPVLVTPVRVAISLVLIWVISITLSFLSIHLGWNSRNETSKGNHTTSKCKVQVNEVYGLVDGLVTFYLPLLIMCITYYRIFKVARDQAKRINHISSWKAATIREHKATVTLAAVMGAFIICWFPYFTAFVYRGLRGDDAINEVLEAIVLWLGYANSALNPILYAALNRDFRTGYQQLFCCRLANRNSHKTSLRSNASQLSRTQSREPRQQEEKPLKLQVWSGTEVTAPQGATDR
Chain of sigma 1 receptor (Q99720 whole entry, species assumed): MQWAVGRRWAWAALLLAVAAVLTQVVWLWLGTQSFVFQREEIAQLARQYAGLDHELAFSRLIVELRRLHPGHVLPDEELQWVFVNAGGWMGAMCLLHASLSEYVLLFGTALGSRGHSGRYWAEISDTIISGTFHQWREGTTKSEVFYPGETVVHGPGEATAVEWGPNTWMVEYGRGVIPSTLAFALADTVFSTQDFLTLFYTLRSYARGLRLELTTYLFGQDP
Chain of CYP3A4 (P08684 whole entry): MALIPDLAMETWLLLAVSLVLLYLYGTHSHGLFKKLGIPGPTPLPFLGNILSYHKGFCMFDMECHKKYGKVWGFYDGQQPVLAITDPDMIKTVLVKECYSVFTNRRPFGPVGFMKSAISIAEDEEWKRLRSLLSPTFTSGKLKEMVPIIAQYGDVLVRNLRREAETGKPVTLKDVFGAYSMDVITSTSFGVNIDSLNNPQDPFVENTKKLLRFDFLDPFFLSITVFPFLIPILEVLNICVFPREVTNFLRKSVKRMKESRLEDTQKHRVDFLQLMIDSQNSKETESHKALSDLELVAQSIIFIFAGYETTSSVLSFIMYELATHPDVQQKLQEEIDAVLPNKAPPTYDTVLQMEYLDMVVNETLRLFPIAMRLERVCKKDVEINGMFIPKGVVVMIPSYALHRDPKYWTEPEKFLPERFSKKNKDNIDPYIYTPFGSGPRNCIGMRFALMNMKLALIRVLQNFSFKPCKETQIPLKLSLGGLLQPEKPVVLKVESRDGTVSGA
Chain of Adrenergic α2B (P18089 whole entry): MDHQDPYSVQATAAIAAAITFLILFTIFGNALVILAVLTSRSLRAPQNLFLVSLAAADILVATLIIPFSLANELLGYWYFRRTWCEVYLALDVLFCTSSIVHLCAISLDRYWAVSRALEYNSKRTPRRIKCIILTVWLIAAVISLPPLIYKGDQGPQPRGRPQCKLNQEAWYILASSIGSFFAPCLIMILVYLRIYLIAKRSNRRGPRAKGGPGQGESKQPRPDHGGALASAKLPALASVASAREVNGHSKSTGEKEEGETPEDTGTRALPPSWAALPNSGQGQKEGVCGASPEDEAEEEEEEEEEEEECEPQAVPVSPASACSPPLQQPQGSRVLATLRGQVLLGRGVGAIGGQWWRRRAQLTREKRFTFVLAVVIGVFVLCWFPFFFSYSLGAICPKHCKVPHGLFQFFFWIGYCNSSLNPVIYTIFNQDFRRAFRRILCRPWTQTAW

Cc1ccc2c(c1)c1c(n2CCc2ccccc2)CCN(C)C1 [AVN-101, 2,8-dimethyl-5-penethyl-2,3,4,5-tetra-hydro-1h-pyrido[[4,3-B]]indole hydrochloride]
IC50 (5-HT7 receptor [1]): 0.28 nM | affinity higher than SB-742457 (5-HT7 receptor [1]): ~4 orders of magnitude | optimal dose in restoration of PPI (male SHK mice): 0.1 to 0.5 mg/kg | effect on apomorphine-induced disruption of PPI (male SHK mice; apomorphine 20 mg/kg, Haloperidol 1 mg/kg): effective in reversing | fraction of original concentration ([2]; distilled water): 97.03% | fraction of original concentration ([2]; physiological solution pH 7.4): 99.38% | fraction of original concentration ([2]; salt solution pH 4.0): 98.05% | fraction of original concentration ([2]; salt solution pH 7.0): 99.95% | binding (histamine H3 receptor): totally inactive; also recorded: does not bind | decrease in immobility time (BALB/c mice): comparable to that observed with either Fluoxetine or Desipramine | residual amount of original compound [3]: 16% | Cells with multiple aberrations (femur bone marrow cells; [9]): 0% | Total altered metaphases (%) (femur bone marrow cells; [9]): 0.8 ± 0.4% | cells with aberration, Double fragment (femur bone marrow cells; [9]): 0% | cells with aberration, Single fragment (femur bone marrow cells; [9]): 0.8% | cells with aberration, exchanges (femur bone marrow cells; [9]): 0% | cells with aberration, gaps (femur bone marrow cells; [9]): 0% | Cells with multiple aberrations (femur bone marrow cells; [10]): 0% | Total altered metaphases (%) (femur bone marrow cells; [10]): 1.4 ± 0.5% | cells with aberration, Double fragment (femur bone marrow cells; [10]): 0% | cells with aberration, Single fragment (femur bone marrow cells; [10]): 1.2% | cells with aberration, exchanges (femur bone marrow cells; [10]): 0% | cells with aberration, gaps (femur bone marrow cells; [10]): 0.2% | Cells with multiple aberrations (femur bone marrow cells; 1 mg/kg PO single dose, males): 0% | Total altered metaphases (%) (femur bone marrow cells; 1 mg/kg PO single dose, males): 1.2 ± 0.5% | cells with aberration, Double fragment (femur bone marrow cells; 1 mg/kg PO single dose, males): 0% | cells with aberration, Single fragment (femur bone marrow cells; 1 mg/kg PO single dose, males): 1.2% | cells with aberration, exchanges (femur bone marrow cells; 1 mg/kg PO single dose, males): 0% | cells with aberration, gaps (femur bone marrow cells; 1 mg/kg PO single dose, males): 0% | Cells with multiple aberrations (femur bone marrow cells; 20 mg/kg PO single dose, males): 0% | Total altered metaphases (%) (femur bone marrow cells; 20 mg/kg PO single dose, males): 1.6 ± 0.6% | cells with aberration, Double fragment (femur bone marrow cells; 20 mg/kg PO single dose, males): 0% | cells with aberration, Single fragment (femur bone marrow cells; 20 mg/kg PO single dose, males): 0.6% | cells with aberration, exchanges (femur bone marrow cells; 20 mg/kg PO single dose, males): 0% | cells with aberration, gaps (femur bone marrow cells; 20 mg/kg PO single dose, males): 1.0% | remaining at 0.5 h, 2 µM (CYP3A4): 2% | Ki (5-HT7 receptor [4]): 0.153 nM | binding (sigma 1 receptor): does not bind | LD50 at 2 weeks ([5]; ip): 105 ± 5 mg/kg | LD50 at 2 weeks ([5]; po): 331 ± 101 mg/kg | Ki (Adrenergic α2B): 0.41 to 3.6 nM | sleepiness (healthy volunteers; 20 mg, 8 volunteers per group): 3 volunteers | adverse effects (healthy volunteers; 20 mg, first half of the day): some adverse effects were detected in five volunteers | blood pressure, one person (healthy volunteers; 20 mg, 141/88 before to 157/87 (2 h–4 h) and 155/77 (6 h–7.5 h)): transient increase in systolic pressure | QT interval in ECG (healthy volunteers; 2, 4, 10, 20 mg single PO dose): No QT interval prolongation | biochemical and clinical parameters of blood and urine (healthy volunteers; all dose groups): in a normal range | tolerability (healthy volunteers; orally, doses of up to 20 mg daily): well tolerated | QT interval (Monkeys (Macaca mulatta)): 0.22 ± 0.04 s | heart rate (Monkeys (Macaca mulatta)): ca. 175 beats/min | solubility (Solubility in water): 194 mg/mL | concentration in Blood ([6]; 4 h after IV 5 mg/kg): 360 ± 10 ng/mL | concentration in Brain ([6]; 4 h after IV 5 mg/kg): 9440 ± 360 ng/mL | concentration in Heart ([6]; 4 h after IV 5 mg/kg): 9240 ± 230 ng/mL | concentration in Kidneys ([6]; 4 h after IV 5 mg/kg): 6500 ± 200 ng/mL | concentration in Liver ([6]; 4 h after IV 5 mg/kg): 5300 ± 160 ng/mL | concentration in Lungs ([6]; 4 h after IV 5 mg/kg): 8960 ± 110 ng/mL | concentration in Spleen ([6]; 4 h after IV 5 mg/kg): 5940 ± 150 ng/mL | concentration in Blood ([6]; 4 h after PO 10 mg/kg): 460 ± 10 ng/mL | concentration in Brain ([6]; 4 h after PO 10 mg/kg): 6240 ± 240 ng/mL | concentration in Heart ([6]; 4 h after PO 10 mg/kg): 3280 ± 150 ng/mL | concentration in Kidneys ([6]; 4 h after PO 10 mg/kg): 4700 ± 220 ng/mL | concentration in Liver ([6]; 4 h after PO 10 mg/kg): 3780 ± 130 ng/mL | concentration in Lungs ([6]; 4 h after PO 10 mg/kg): 3200 ± 230 ng/mL | concentration in Spleen ([6]; 4 h after PO 10 mg/kg): 3740 ± 150 ng/mL | accumulation in brain higher than in blood ([6]; IV): 26 fold | accumulation in brain higher than in blood ([6]; PO): 13 fold | IV/PO, normalized, Kidneys ([6]; normalized by dose): 2.77 | IV/PO, normalized, Spleen ([6]; normalized by dose): 3.18 | Organ bioavailability, Blood ([6]; rat, in vivo): 63.9% | Organ bioavailability, Brain ([6]; rat, in vivo): 33.0% | Organ bioavailability, Heart ([6]; rat, in vivo): 17.7% | Organ bioavailability, Kidneys ([6]; rat, in vivo): 36.2% | Organ bioavailability, Liver ([6]; rat, in vivo): 35.6% | Organ bioavailability, Lungs ([6]; rat, in vivo): 17.9% | Organ bioavailability, Spleen ([6]; rat, in vivo): 31.5% | effect on deficit in novel object recognition (male BALB/c mice): partially reverse | residual amount of original compound [7]: 45% | receptor activation [8]: activated neither H1 nor H2 receptors | blockade of agonist-induced cell response ([8]; 50 nM amthamine, cAMP accumulation): effectively blocked
